Data set [1] can be described thus: Volume of distribution in BALB/c mouse at 5 mg/kg, iv. On the set-up: dose 5 mg/kg, route intravenous. In kind it is ADME, organism-based. The conditions noted are these: in vivo.
A short description of data set [2]: AUC (0 to infinity) in Sprague-Dawley rat at 30 mg/kg, po. Conditions: plasma. On the set-up: time infinity, dose 30 mg/kg, route oral. The format is ADME, organism-based.
Data set [3] is described as follows: Bioavailability in Sprague-Dawley rat at 25 mg/kg, po. Conditions: in vivo. The format is ADME, organism-based.
A short description of data set [4]: Cmax in BALB/c mouse at 25 mg/kg, po. The format is ADME, organism-based. On the set-up: dose 25 mg/kg, route oral. The conditions noted are these: in vivo. The gist of the method:
(§1)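 Male BALB/c mice (~25 g); fasted overnight for single p.o. dosing, not fasted for i.v. or i.p. dosing. Composite blood sampling, n=3 per time point: 5, 15, 30 min, 1, 3, 6, 24, 48 hr after i.v. dose; 0.5, 1, 3, 5, 8, 24, 30, 48 hr after p.o. or i.p. dose. Heparinized plasma, both parent and N-oxide measured by LC/MS/MS (MRM 494.2/98.1 and 510.2/98.1); non-compartmental analysis, AUC by linear trapezoidal rule.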

Data set [5] deals with Mus musculus. Briefly: Bioavailability in BALB/c mouse assessed as bioavailability of ([7-(2,6-Dichloro-phenyl)-5-methyl-benzo[1,2,4]triazin-3-yl]-[4-(2-pyrrolidin-1-yl-ethoxy)-phenyl]-amine) at 25 mg/kg, po. The conditions noted are these: in vivo.
The nature of data set [6]: AUC (0 to last) in BALB/c mouse at 25 mg/kg, po. In kind it is ADME, organism-based. On the set-up: time 0 - last, dose 25 mg/kg, route oral. The conditions noted are these: plasma. A digest of the protocol:
as §1

The subject of data set [7] is Rattus norvegicus. As to the kind of experiment: Tmax in Sprague-Dawley rat assessed as Tmax of ([7-(2,6-Dichloro-phenyl)-5-methyl-benzo[1,2,4]triazin-3-yl]-[4-(2-pyrrolidin-1-yl-ethoxy)-phenyl]-amine) at 25 mg/kg, po. Conditions: in vivo.
Data set [8] in a line: Tmax in Sprague-Dawley rat at 25 mg/kg, po. In kind it is ADME, organism-based. Conditions: in vivo. More on the design: dose 25 mg/kg, route oral.
The test system of data set [9] is Mus musculus. As to the kind of experiment: AUC (0 to last) in BALB/c mouse assessed as AUC of ([7-(2,6-Dichloro-phenyl)-5-methyl-benzo[1,2,4]triazin-3-yl]-[4-(2-pyrrolidin-1-yl-ethoxy)-phenyl]-amine) at 25 mg/kg, po. Conditions: in vivo.
The nature of data set [10]: Half life in Sprague-Dawley rat at 5 mg/kg, ip. The conditions noted are these: in vivo. On the set-up: dose 5 mg/kg, route intraperitoneal. The format is ADME, organism-based.
Data set [11] has as its system Mus musculus. As to the kind of experiment: AUC (0 to infinity) in BALB/c mouse assessed as AUC of ([7-(2,6-Dichloro-phenyl)-5-methyl-benzo[1,2,4]triazin-3-yl]-[4-(2-pyrrolidin-1-yl-ethoxy)-phenyl]-amine) at 25 mg/kg, po. The conditions noted are these: in vivo.
Data set [12] is described as follows: Clearance in BALB/c mouse at 5 mg/kg, iv. In kind it is ADME, organism-based. More on the design: dose 5 mg/kg, route intravenous. The conditions noted are these: in vivo. The gist of the method: as §1
A short description of data set [13]: Volume of distribution in Sprague-Dawley rat at 5 mg/kg, iv. In kind it is ADME, organism-based. On the set-up: dose 5 mg/kg, route intravenous. Conditions: in vivo.
Data set [14] is described as follows: AUC (0 to infinity) in BALB/c mouse at 40 mg/kg, po. The conditions noted are these: plasma. In kind it is ADME, organism-based. On the set-up: time infinity, dose 40 mg/kg, route oral. The gist of the method: as §1
Data set [15] can be described thus: Clearance in BALB/c mouse at 5 mg/kg, ip. The format is ADME, organism-based. On the set-up: dose 5 mg/kg, route intraperitoneal. Conditions: in vivo. The gist of the method:
as §1

Data set [16] is described as follows: AUC (0 to last) in Sprague-Dawley rat at 25 mg/kg, po. Conditions: plasma. More on the design: time 0 - last, dose 25 mg/kg, route oral. The format is ADME, organism-based.
The nature of data set [17]: Cmax in Sprague-Dawley rat at 25 mg/kg, po. In kind it is ADME, organism-based. More on the design: dose 25 mg/kg, route oral. The conditions noted are these: in vivo.
The test system of data set [18] is Rattus norvegicus. As to the kind of experiment: Bioavailability in Sprague-Dawley rat assessed as bioavailability of ([7-(2,6-Dichloro-phenyl)-5-methyl-benzo[1,2,4]triazin-3-yl]-[4-(2-pyrrolidin-1-yl-ethoxy)-phenyl]-amine) at 25 mg/kg, po. The conditions noted are these: in vivo.
For data set [19], the system named is Mus musculus. Briefly: Drug level in BALB/c mouse plasma at 5 mg/kg, ip. In kind it is ADME, organism-based. More on the design: dose 5 mg/kg, route intraperitoneal. The conditions noted are these: in vivo. The gist of the method: as §1
A short description of data set [20]: AUC (0 to infinity) in Sprague-Dawley rat at 25 mg/kg, po. The format is ADME, organism-based. More on the design: time infinity, dose 25 mg/kg, route oral. The conditions noted are these: plasma.
For data set [21], the system named is Rattus norvegicus. As to the kind of experiment: AUC (0 to infinity) in Sprague-Dawley rat assessed as AUC of ([7-(2,6-Dichloro-phenyl)-5-methyl-benzo[1,2,4]triazin-3-yl]-[4-(2-pyrrolidin-1-yl-ethoxy)-phenyl]-amine) at 5 mg/kg, iv. In kind it is ADME, organism-based, Plasma. More on the design: time infinity, dose 5 mg/kg, route intravenous. Conditions: in vivo.

Data set [22] can be described thus: Bioavailability in BALB/c mouse at 25 mg/kg, po. In kind it is ADME, organism-based. The conditions noted are these: in vivo.
The test system of data set [23] is Mus musculus. As to the kind of experiment: AUC (0 to infinity) in BALB/c mouse assessed as AUC of ([7-(2,6-Dichloro-phenyl)-5-methyl-benzo[1,2,4]triazin-3-yl]-[4-(2-pyrrolidin-1-yl-ethoxy)-phenyl]-amine) at 5 mg/kg, iv. The format is ADME, organism-based, Plasma. More on the design: time infinity, dose 5 mg/kg, route intravenous. Conditions: in vivo. A digest of the protocol:
as §1

Data set [24] can be described thus: AUC (0 to infinity) in Sprague-Dawley rat at 5 mg/kg, iv. Conditions: plasma. In kind it is ADME, organism-based. On the set-up: time infinity, dose 5 mg/kg, route intravenous.

Structures are written as SMILES.

For `Cc1cc(-c2c(Cl)cccc2Cl)cc2nnc(Nc3ccc(OCC[N+]4([O-])CCCC4)cc3)nc12`, the Vd in [1] came to 1.2 L/kg; in data set [13] it was 1.9 L/kg. The area under the curve AUC(0-inf) in data set [2] is 9310 ng·h/mL; in data set [14], 13400 ng·h/mL; in [20] it was 470 ng·h/mL; in [24], 6050 ng·h/mL. Moreover, the bioavailability in data set [3] is 1.6%; in data set [22], 3.5%. In addition, the Cmax in data set [4] was 171 ng/mL; in data set [17], 160 ng/mL. Moreover, the figures for the F in the data set on Mus musculus [5] and in the data set on Rattus norvegicus [18] were 6.8% and 3.1%, respectively. The AUC(0-t) came to 912 ng·h/mL in data set [6] and 467 ng·h/mL in [16]. Moreover, the time of peak concentration (Tmax) in the data set on Rattus norvegicus [7] was 4 h; in data set [8], 3.5 h. For the same compound, the area under the curve (AUC) in the data set on Mus musculus [9] worked out at 1740 ng·h/mL; in the data set on Mus musculus [11], 1760 ng·h/mL; in the data set on Rattus norvegicus [21], 539 ng·h/mL; in the data set on Mus musculus [23], 1390 ng·h/mL. In data set [10], this compound gave a half-life of 2.3 h. This compound had a clearance in data set [12] of 15.6 mL/min/kg. For the same compound, the apparent clearance CL/F in data set [15] stood at 11.6 mL/min/kg. Besides, in the data set with Mus musculus [19], the C0 was 4100 ng/mL.

The term Vd denotes the apparent volume that relates the amount in the body to the concentration in plasma or blood. A lower Vd goes with little distribution into tissue. The AUC(0-inf) is the area under the concentration-time curve extrapolated to infinity. A low value points to low exposure. As usually defined, the bioavailability is dose-corrected exposure relative to a reference, in per cent. The low end stands for poor availability, the high end for good availability. As a reminder, the Cmax is the highest concentration seen after dosing. In general, AUC(0-t) refers to the area under the concentration-time curve up to a stated or last time point. Read a high AUC(0-t) as high exposure. For orientation: Tmax means the time from dosing to the highest level. In general, AUC refers to concentration integrated over time. As usually defined, the half-life is the time needed for the level to fall by half in the phase considered. Lower therefore signals rapid decline. What is called clearance is the volume of plasma or blood freed of the substance per unit of time. A higher clearance goes with a high capacity for elimination. In general, CL/F refers to clearance divided by bioavailability, as obtained after extravascular dosing.

The values are drawn from ChEMBL document CHEMBL1147085, “Metabolism and pharmacokinetics of a novel Src kinase inhibitor TG100435 ([7-(2,6-dichloro-phenyl)-5-methyl-benzo[1,2,4]triazin-3-yl]-[4-(2-pyrrolidin-1-yl-ethoxy)-phenyl]-amine) and its active N-oxide metabolite TG100855 …” (Drug Metab Dispos, 2007).
